# Experimental data from ChEMBL document CHEMBL1145462, “In vivo pharmacodynamic activity of the glycopeptide dalbavancin” (Antimicrob Agents Chemother, 2007).
# What was measured:
# [1] = test system: Staphylococcus aureus; assay: AUC/MIC ratio of methicillin-resistant Staphylococcus aureus infected neutropenic mouse thigh infection model at 62 mg/kg, ip administered every 72 hrs by 1-log killing experiment; type: functional; details: route intraperitoneal
# [2] = test system: Staphylococcus aureus; assay: AUC/MIC ratio of Staphylococcus aureus 33591 infected neutropenic mouse thigh infection model at 93 mg/kg, ip administered every 72 hrs by 1-log killing experiment; type: functional; details: route intraperitoneal
# [3] = Half life in bacterial pathogen-infected neutropenic Swiss ICR mouse thigh infection model at 20 mg/kg, ip; type: ADME, organism-based; set-up: dose 20 mg/kg, route intraperitoneal; details: in vivo
# Summary of the method: (§1)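 Thigh-infected neutropenic mice received single intraperitoneal doses (2.5, 5, 10, 20, 40, 80 mg/kg; 0.2 ml/dose). Blood was drawn by retroorbital aspiration from groups of three mice at 0.5, 1, 2, 4, 6, 24, 48, 72 and 96 h. Plasma levels were measured by microbiologic assay with Bacillus subtilis (detection limit 0.10 mg/liter). Noncompartmental analysis was used: half-life by linear least-squares regression, AUC by trapezoidal rule.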
# [4] = test system: Staphylococcus aureus; assay: Bactericidal activity against […] Staphylococcus aureus ATCC 29213 infected neutropenic Swiss ICR mouse thigh infection model assessed as drug level causing 1-log reduction of bacterial count at 267 mg/kg, ip dosed every 24 hrs; type: functional; details: route intraperitoneal
# [5] = test system: Staphylococcus aureus; assay: AUC/MBC ratio of Staphylococcus aureus 33591 infected neutropenic mouse thigh infection model at 114 mg/kg, ip administered every 72 hrs by 2-log killing experiment; type: functional; details: route intraperitoneal
# [6] = test system: Streptococcus pneumoniae; assay: AUC/MIC ratio of Streptococcus pneumoniae 1329 infected neutropenic mouse thigh infection model at 0.90 mg/kg, ip administered every 24 hrs by static effect experiment; type: functional; details: dose 0.9 mg/kg; route intraperitoneal
# [7] = test system: Staphylococcus aureus; assay: Antibacterial activity against Staphylococcus aureus 33591 by microdilution method; type: functional
# Summary of the method: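 MICs in duplicate on at least two occasions by standard CLSI broth microdilution; S. aureus grown and quantified in Mueller-Hinton broth/agar.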
# [8] = test system: Streptococcus pneumoniae; assay: AUC/MIC ratio of Streptococcus pneumoniae 1293 infected neutropenic mouse thigh infection model at 1.01 mg/kg, ip administered every 72 hrs by static effect experiment; type: functional; details: route intraperitoneal
# [9] = Half life in bacterial pathogen-infected neutropenic Swiss ICR mouse thigh infection model at 2.5 mg/kg, ip; type: ADME, organism-based; set-up: dose 2.5 mg/kg, route intraperitoneal; details: in vivo
# Summary of the method: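 Single ip dose (0.2 ml) given to thigh-infected neutropenic ICR Swiss mice. Retro-orbital blood taken from groups of three at 0.5–96 h; plasma assayed microbiologically with Bacillus subtilis (detection limit 0.10 mg/liter). Half-life derived by linear least-squares regression within a noncompartmental analysis.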
# [10] = test system: Staphylococcus aureus; assay: AUC/MBC ratio of Staphylococcus aureus 33591 infected neutropenic mouse thigh infection model at 27.7 mg/kg, ip administered every 24 hrs by 1-log killing experiment; type: functional; details: route intraperitoneal
# [11] = test system: Streptococcus pneumoniae; assay: AUC/MIC ratio of Streptococcus pneumoniae 1325 infected neutropenic mouse thigh infection model at 1.16 mg/kg, ip administered every 72 hrs by 2-log killing experiment; type: functional; details: route intraperitoneal
# [12] = test system: Streptococcus pneumoniae; assay: AUC/MIC ratio of Streptococcus pneumoniae ATCC 10813 infected neutropenic mouse thigh infection model at 0.71 mg/kg, ip administered every 72 hrs by static effect experiment; type: functional; details: route intraperitoneal
# [13] = test system: Staphylococcus aureus; assay: AUC/MIC ratio of Staphylococcus aureus Smith infected neutropenic mouse thigh infection model at 73.5 mg/kg, ip administered every 24 hrs by 2-log killing experiment; type: functional; details: route intraperitoneal
# [14] = test system: Streptococcus pneumoniae; assay: Antibacterial activity against Streptococcus pneumoniae ATCC 10813 by microdilution method; type: functional
# Summary of the method: (§2)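 MIC and MBC were determined by CLSI broth microdilution, in duplicate on at least two occasions. Staphylococci were grown in Mueller-Hinton broth and agar; pneumococci were plated on sheep blood agar.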
# [15] = test system: Staphylococcus aureus; assay: AUC/MIC ratio of Staphylococcus aureus 33591 infected neutropenic mouse thigh infection model at 27.7 mg/kg, ip administered every 24 hrs by 1-log killing experiment; type: functional; details: route intraperitoneal
# [16] = test system: Staphylococcus aureus; assay: AUC/MIC ratio of Staphylococcus aureus ATCC 25923 infected neutropenic mouse thigh infection model at 160 mg/kg, ip administered every 72 hrs by static effect experiment; type: functional; details: route intraperitoneal
# [17] = test system: Staphylococcus aureus; assay: AUC/MIC ratio of Staphylococcus aureus 33591 infected neutropenic mouse thigh infection model at 33.5 mg/kg, ip administered every 24 hrs by 2-log killing experiment; type: functional; details: route intraperitoneal
# [18] = test system: Streptococcus pneumoniae; assay: Antibacterial activity against Streptococcus pneumoniae 1199 by microdilution method; type: functional; summary of the method: as §2
# [19] = test system: Streptococcus pneumoniae; assay: Antibacterial activity against Streptococcus pneumoniae 1329 by microdilution method; type: functional; summary of the method: as §2
# [20] = Half life in bacterial pathogen-infected neutropenic Swiss ICR mouse thigh infection model at 10 mg/kg, ip; type: ADME, organism-based; set-up: dose 10 mg/kg, route intraperitoneal; details: in vivo; summary of the method: as §1
# [21] = test system: Staphylococcus aureus; assay: AUC/MIC ratio of Staphylococcus aureus ATCC 25923 infected neutropenic mouse thigh infection model at 42.7 mg/kg, ip administered every 24 hrs by static effect experiment; type: functional; details: route intraperitoneal
# [22] = test system: Streptococcus pneumoniae; assay: AUC/MIC ratio of Streptococcus pneumoniae 1199 infected neutropenic mouse thigh infection model at 0.49 mg/kg, ip administered every 24 hrs by 1-log killing experiment; type: functional; details: route intraperitoneal
# [23] = test system: Staphylococcus aureus; assay: AUC/MBC ratio of Staphylococcus aureus 33591 infected neutropenic mouse thigh infection model at 74 mg/kg, ip administered every 72 hrs by static effect experiment; type: functional; details: route intraperitoneal
# [24] = test system: Staphylococcus aureus; assay: AUC/MBC ratio of Staphylococcus aureus 33591 infected neutropenic mouse thigh infection model at 33.5 mg/kg, ip administered every 24 hrs by 2-log killing experiment; type: functional; details: route intraperitoneal
# [25] = test system: Staphylococcus aureus; assay: AUC/MIC ratio of Staphylococcus aureus 33591 infected neutropenic mouse thigh infection model at 22.3 mg/kg, ip administered every 24 hrs by static effect experiment; type: functional; details: route intraperitoneal
# [26] = test system: Streptococcus pneumoniae; assay: AUC/MIC ratio of Streptococcus pneumoniae ATCC 10813 infected neutropenic mouse thigh infection model at 0.82 mg/kg, ip administered every 72 hrs by 2-log killing experiment; type: functional; details: route intraperitoneal
# [27] = test system: Staphylococcus aureus; assay: AUC/MBC ratio of methicillin-resistant Staphylococcus aureus infected neutropenic mouse thigh infection model at 53.5 mg/kg, ip administered every 24 hrs by 2-log killing experiment; type: functional; details: route intraperitoneal
# [28] = test system: Streptococcus pneumoniae; assay: AUC/MIC ratio of Streptococcus pneumoniae ATCC 10813 infected neutropenic mouse thigh infection model at 1.75 mg/kg, ip administered every 24 hrs by 2-log killing experiment; type: functional; details: route intraperitoneal
# [29] = test system: Staphylococcus aureus; assay: AUC/MBC ratio of Staphylococcus aureus Smith infected neutropenic mouse thigh infection model at 73.5 mg/kg, ip administered every 24 hrs by 2-log killing experiment; type: functional; details: route intraperitoneal
# [30] = test system: Staphylococcus aureus; assay: AUC/MBC ratio of Staphylococcus aureus Smith infected neutropenic mouse thigh infection model at 95 mg/kg, ip administered every 72 hrs by 1-log killing experiment; type: functional; details: route intraperitoneal
# [31] = test system: Streptococcus pneumoniae; assay: Bactericidal activity against penicillin-susceptible Streptococcus pneumoniae ATCC 10813 infected neutropenic Swiss ICR mouse thigh infection model assessed as drug level causing 2-log reduction of bacterial count at 1.26 mg/kg, ip dosed every 36 hrs; type: functional; details: route intraperitoneal
# Summary of the method: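 Neutropenic mice (cyclophosphamide ip 150 mg/kg day −4, 100 mg/kg day −1, then every 48 h) received 0.1 ml log-phase inoculum per thigh under halothane. Intraperitoneal dalbavancin started 2 h later and was given for 6 days at q12h, q24h, q36h or q72h, two mice per regimen. Thigh CFU were counted at 144 h. Endpoint doses relative to start-of-therapy counts came from Hill-model nonlinear regression and are expressed per 24 h.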
smiles,measurement,setting,value
CN[C@H]1C(=O)N[C@@H]2Cc3ccc(cc3)Oc3cc4cc(c3O[C@@H]3O[C@H](C(=O)O)[C@@H](O)[C@H](O)[C@H]3NC(=O)CCCCCCCCC(C)C)Oc3ccc(cc3Cl)[C@@H](O)[C@@H]3NC(=O)[C@H](NC(=O)[C@@H]4NC(=O)[C@@H](NC2=O)c2cc(cc(O)c2Cl)Oc2cc1ccc2O)c1ccc(O)c(c1)-c1c(O[C@H]2O[C@H](CO)[C@@H](O)[C@H](O)[C@@H]2O)cc(O)cc1[C@@H](C(=O)NCCCN(C)C)NC3=O [DALBAVANCIN],RatioAUC/MIC,[1],202
same,RatioAUC/MIC,[2],160
same,half-life,[3],7.6 h
same,ED 1-log kill,[4],267 mg/kg/day
same,Ratio,[5],94
same,RatioAUC/MIC,[6],18
same,MBC,[7],0.25 µg/mL
same,MIC,[7],0.12 µg/mL
same,RatioAUC/MIC,[8],14.1
same,half-life,[9],13.1 h
same,Ratio,[10],58.3
same,RatioAUC/MIC,[11],17.6
same,RatioAUC/MIC,[12],1.4
same,RatioAUC/MIC,[13],361
same,MBC,[14],0.03 µg/mL
same,MIC,[14],0.03 µg/mL
same,RatioAUC/MIC,[15],121
same,RatioAUC/MIC,[16],274
same,RatioAUC/MIC,[17],157
same,MBC,[18],0.004 µg/mL
same,MIC,[18],0.004 µg/mL
same,MBC,[19],0.008 µg/mL
same,MIC,[19],0.008 µg/mL
same,half-life,[20],12.5 h
same,RatioAUC/MIC,[21],216
same,RatioAUC/MIC,[22],19.4
same,Ratio,[23],59
same,Ratio,[24],74.3
same,RatioAUC/MIC,[25],96.2
same,RatioAUC/MIC,[26],1.6
same,Ratio,[27],125
same,RatioAUC/MIC,[28],9.9
same,Ratio,[29],173
same,Ratio,[30],78
same,Activity,[31],1.81
